The source made the active and inactive calls. No cut-off for these calls is given here.
Assays:
SK-OV-3 = experiment: Antiproliferative activity against human SK-OV-3 cells assessed as cell growth inhibition at 0.4 to 100 uM after 6 days by XTT assay; assay type: cell-based; conditions: human, sk-ov-3, 144 h, 100 µM; dose 0.4-100 µM, time 6 day
MDA-MB-231 = experiment: Antiproliferative activity against human MDA-MB-231 cells assessed as cell growth inhibition at 0.4 to 100 uM after 6 days by XTT assay; assay type: cell-based; conditions: mda-mb-231, 144 h, dose 0.4-100 µM, time 6 day
Outline: (§1)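 Cells grown in RPMI with 10% FBS, 2 mM L-glutamine, penicillin/streptomycin and 1% non-essential amino acids. Seeded at 5 x 10³ cells/well and left 24 h at 37 °C, then treated at 100 μM to 0.4 μM. Exposure 6 days at 37 °C with fresh treatment medium every 48 h. Doxorubicin 10 μM and DMSO 0.01% served as controls. XTT with 1.25% PMS for 2 h; absorbance at 450 minus 650 nm, as % viable versus DMSO. Curves fitted by four-parameter non-linear regression. Mean ± SEM, n = 3/concentration, ≥3 independent experiments.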

[1] = target: Voltage-gated inwardly rectifying potassium channel KCNH2 (Homo sapiens, UniProt Q12809); experiment: Inhibition of human ERG at 10 uM
Chain of Voltage-gated inwardly rectifying potassium channel KCNH2 (Q12809 whole entry): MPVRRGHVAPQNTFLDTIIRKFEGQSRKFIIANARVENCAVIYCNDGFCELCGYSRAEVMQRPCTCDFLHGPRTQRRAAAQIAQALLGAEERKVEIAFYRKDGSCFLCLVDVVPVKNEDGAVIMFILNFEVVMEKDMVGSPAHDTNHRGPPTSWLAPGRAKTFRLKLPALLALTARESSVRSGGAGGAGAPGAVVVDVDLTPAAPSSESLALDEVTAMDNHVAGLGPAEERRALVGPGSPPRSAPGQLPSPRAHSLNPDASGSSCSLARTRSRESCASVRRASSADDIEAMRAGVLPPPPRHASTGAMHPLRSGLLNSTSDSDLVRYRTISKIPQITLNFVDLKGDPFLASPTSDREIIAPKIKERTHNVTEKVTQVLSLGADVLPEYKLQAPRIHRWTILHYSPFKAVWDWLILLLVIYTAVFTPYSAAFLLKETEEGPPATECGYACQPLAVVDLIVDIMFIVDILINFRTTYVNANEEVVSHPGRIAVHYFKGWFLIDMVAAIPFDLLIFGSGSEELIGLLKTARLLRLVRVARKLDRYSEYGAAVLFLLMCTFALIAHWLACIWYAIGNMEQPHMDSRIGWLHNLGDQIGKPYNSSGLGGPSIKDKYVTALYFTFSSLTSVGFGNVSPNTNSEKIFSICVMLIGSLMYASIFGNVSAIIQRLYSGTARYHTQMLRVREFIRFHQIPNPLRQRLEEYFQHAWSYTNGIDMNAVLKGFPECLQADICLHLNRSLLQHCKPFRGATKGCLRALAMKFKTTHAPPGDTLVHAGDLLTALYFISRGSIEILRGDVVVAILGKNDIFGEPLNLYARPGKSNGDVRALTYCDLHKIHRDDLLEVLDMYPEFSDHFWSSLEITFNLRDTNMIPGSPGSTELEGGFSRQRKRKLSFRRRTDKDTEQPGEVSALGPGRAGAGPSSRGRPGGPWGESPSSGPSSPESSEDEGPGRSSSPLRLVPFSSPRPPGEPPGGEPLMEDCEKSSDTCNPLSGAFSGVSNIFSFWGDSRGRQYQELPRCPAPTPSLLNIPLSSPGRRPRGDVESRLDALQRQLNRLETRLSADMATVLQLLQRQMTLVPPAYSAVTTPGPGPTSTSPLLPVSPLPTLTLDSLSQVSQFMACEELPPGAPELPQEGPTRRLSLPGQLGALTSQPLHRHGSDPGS

MCF7 = experiment: Antiproliferative activity against human MCF7 cells assessed as cell growth inhibition at 0.4 to 100 uM after 6 days by XTT assay; assay type: cell-based; conditions: mcf7, 144 h, dose 0.4-100 µM, time 6 day; outline: as §1
[2] = target: T1, 5-hydroxytryptamine receptor 1A (Homo sapiens, UniProt P08908); experiment: Inhibition of human serotonin 5HT-1A receptor at 10 uM
T1 sequence (P08908 whole entry): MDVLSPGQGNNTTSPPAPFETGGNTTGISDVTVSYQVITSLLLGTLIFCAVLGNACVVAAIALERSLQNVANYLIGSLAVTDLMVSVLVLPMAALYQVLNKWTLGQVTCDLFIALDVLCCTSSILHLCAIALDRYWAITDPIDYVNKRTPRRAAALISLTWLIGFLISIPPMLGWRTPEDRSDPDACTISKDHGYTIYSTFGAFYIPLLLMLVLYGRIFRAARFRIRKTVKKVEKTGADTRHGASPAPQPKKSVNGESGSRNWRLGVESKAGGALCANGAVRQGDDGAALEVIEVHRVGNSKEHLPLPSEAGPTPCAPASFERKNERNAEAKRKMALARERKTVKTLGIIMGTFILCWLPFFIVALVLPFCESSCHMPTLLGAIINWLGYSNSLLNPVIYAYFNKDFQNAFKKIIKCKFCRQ

HEK293 [3] = experiment: Antiproliferative activity against wild type human HEK293 cells assessed as cell growth inhibition at 0.4 to 100 uM after 6 days by XTT assay; assay type: cell-based; conditions: hek293, 144 h, dose 0.4-100 µM, time 6 day
[4] = Inhibition of rat L-type calcium channel (verapamil site) at 10 uM
[5] = target: T2, Transient receptor potential cation channel subfamily V member 6 (Homo sapiens) (UniProt Q9H1D0); experiment: Inhibition of human TRPV6 expressed in HEK293 cells assessed as reduction in Cd2+ influx at 10 uM preincubated with compound followed by Cdcl2 addition measured for 12 to 30 mins by Leadmium-green and Alexafluor-594 conjugate based confocal microscopic analysis; assay type: cell-based; conditions: time lower […], time upper 30.0 min
T2 sequence (whole entry): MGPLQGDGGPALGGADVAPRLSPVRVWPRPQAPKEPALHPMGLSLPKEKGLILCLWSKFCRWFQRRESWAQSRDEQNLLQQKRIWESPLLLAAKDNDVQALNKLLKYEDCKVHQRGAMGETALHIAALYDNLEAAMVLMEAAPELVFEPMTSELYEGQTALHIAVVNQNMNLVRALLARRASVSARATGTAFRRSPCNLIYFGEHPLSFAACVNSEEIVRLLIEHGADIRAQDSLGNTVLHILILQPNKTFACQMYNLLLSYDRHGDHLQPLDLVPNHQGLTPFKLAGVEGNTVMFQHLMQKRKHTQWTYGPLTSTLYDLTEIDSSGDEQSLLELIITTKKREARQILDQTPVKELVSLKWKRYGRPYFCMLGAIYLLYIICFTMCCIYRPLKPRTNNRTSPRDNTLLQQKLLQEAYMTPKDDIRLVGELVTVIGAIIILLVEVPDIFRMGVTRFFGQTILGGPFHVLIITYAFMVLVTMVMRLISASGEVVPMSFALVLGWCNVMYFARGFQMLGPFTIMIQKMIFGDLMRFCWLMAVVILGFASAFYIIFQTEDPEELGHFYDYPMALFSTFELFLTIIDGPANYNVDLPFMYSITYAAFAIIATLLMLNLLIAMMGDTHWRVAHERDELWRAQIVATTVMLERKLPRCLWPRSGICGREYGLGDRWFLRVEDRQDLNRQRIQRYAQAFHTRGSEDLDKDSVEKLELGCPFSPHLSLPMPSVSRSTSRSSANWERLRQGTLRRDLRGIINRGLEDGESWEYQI
Outline: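 HEK-hTRPV6 cells on poly-D-lysine chambered coverglass, 24 h. Stained 30 min at 37 °C in nominally Ca²⁺-free buffer with Leadmium Green, Hoechst 33258 and WGA-Alexa Fluor 594 at 5, 1 and 5 ng/µL final. Washed, then test compound at 10 µM or DMSO added. CdCl2 at 50 µM final was added at the start of 30 min confocal imaging at 100X. Total fluorescence per channel was plotted over time.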

Mu-type opioid receptor = Mu-type opioid receptor (Homo sapiens, UniProt P35372); experiment: Inhibition of human mu-opioid receptor at 10 uM
Chain of Mu-type opioid receptor (P35372 whole entry): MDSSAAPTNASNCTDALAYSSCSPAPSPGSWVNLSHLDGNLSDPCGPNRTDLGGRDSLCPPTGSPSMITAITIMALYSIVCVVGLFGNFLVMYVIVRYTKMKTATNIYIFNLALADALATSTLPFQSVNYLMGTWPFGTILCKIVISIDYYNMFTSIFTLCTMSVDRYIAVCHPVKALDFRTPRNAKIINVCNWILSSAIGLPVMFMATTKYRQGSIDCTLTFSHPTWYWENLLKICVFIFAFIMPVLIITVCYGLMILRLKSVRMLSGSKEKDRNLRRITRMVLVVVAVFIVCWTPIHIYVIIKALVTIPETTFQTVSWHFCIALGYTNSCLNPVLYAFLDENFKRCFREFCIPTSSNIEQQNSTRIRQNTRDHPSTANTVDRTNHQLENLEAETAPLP

[6] = target: T2, Transient receptor potential cation channel subfamily V member 6 (Homo sapiens); experiment: Inhibition of human TRPV6 expressed in HEK293 cells assessed as reduction in cadmium induced cytotoxicity by measuring increase in cell survival at 10 uM incubated for 24 hrs by XTT assay; assay type: cell-based
Outline: (§2)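 HEK293 wt or HEK-hTRPV6 cells in DMEM with 10% FBS, glutamine, penicillin/streptomycin and non-essential amino acids. Seeded at 1.5 x 10⁴ cells/well and left 24 h, then given CdCl2 at 50 to 0.05 µM with or without test compound at 1.0 or 10 µM; blank was 0.01% DMSO. Incubation 24 h at 37 °C. XTT/PMS read for 2 h at A450−A650, as % viable versus blank. n = 4/concentration, 2 independent experiments.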

HEK293 [7] = experiment: Effect on cadmium induced toxicity in wild type human HEK293 cells assessed as cell survival at 1 to 10 uM incubated for 24 hrs by XTT assay; assay type: functional, cell-based; conditions: dose 1-10 µM; outline: as §2
D(1A) dopamine receptor = D(1A) dopamine receptor (Homo sapiens, UniProt P21728); experiment: Inhibition of human dopamine D1 receptor at 10 uM
Chain of D(1A) dopamine receptor (P21728 whole entry): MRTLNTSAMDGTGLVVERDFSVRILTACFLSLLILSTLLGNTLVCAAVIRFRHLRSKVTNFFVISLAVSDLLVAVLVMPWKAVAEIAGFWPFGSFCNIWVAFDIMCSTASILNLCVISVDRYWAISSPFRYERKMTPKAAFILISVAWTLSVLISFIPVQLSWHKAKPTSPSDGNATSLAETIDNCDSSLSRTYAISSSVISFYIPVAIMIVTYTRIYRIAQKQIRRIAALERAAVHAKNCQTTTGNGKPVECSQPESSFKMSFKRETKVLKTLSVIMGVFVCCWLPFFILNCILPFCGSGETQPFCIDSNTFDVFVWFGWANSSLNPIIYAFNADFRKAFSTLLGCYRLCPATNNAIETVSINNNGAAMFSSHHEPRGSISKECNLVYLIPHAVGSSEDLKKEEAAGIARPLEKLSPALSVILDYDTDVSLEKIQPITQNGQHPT

- inhibition (INH) [2]: Not Active
- inhibition (INH) [4]: Not Active
- inhibition [5]: Active
- inhibition (INH) (Mu-type opioid receptor): Not Active
- inhibition (INH) (D(1A) dopamine receptor): Not Active
SMILES: O=c1ccc(CN2CCN([C@H]3CC[C@@](O)(c4cccc(C(F)(F)F)c4)CC3)CC2)c[nH]1
- Activity (SK-OV-3): Non-Toxic
- Activity (MDA-MB-231): Non-Toxic
- inhibition (INH) [1]: Not Active
- Activity (MCF7): Non-Toxic
- Activity (HEK293 [3]): Non-Toxic
- inhibition [6]: Active
- Activity (HEK293 [7]): inactive
